What was measured:
P388 [1] = test: Antineoplastic activity against P388 leukemia in CD2F1 male mice and the percent increase in life span was measured on day 30.; format: functional, Mus musculus
Method in brief: (§1)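 P388 leukemia: CD2F1 male mice (18-20 g, six per group) received 10^6 cells ip on day 0. Drug injected ip daily on days 1-9. Survival followed 30 days, with some groups to 60 days. Activity read as treated/control mean survival time (T/C), with %ILS calculated as [(T - C)/C] × 100. NCI protocol.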

P388 [2] = test: Antineoplastic activities against P388 leukemia in CD2F1 male mice.; format: functional, Mus musculus; set-up: unit not given here; method in brief: as §1
[3] = Therapeutic ratio as optimum dose/dose ILS40; conditions: read-out: Therapeutic ratio
Method in brief: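 Therapeutic ratio derived from the P388/L1210 survival data (CD2F1 male mice, ip daily dosing days 1-9). Optimum dose is the daily dose giving maximum increase in life span. ILS40 dose is the daily dose giving a 40% increase in life span over controls.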

P388 [4] = test: Compound was tested for its antineoplastic activity against P388 leukemia in CD2F1 male mice and the average percentage weight change on day 5 was measured.; format: functional
Method in brief: (§2)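 Toxicity readout in the P388 model: CD2F1 male mice given 10^6 cells ip on day 0, then daily ip dosing for 9 days from day 1. Average percentage body-weight change on day 5 was taken as the measure of drug toxicity.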

P388 [5] = test: Number of cures from P388 leukemia in CD2F1 male mice as tumor-free survivors after day 60.; format: functional; conditions: for Cures (survivors/total): Mus musculus
Method in brief: (§3)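 Cures in P388-bearing CD2F1 male mice: 10^6 tumor cells ip on day 0, then ip treatment daily on days 1-9 in groups of six. Animals were observed up to 60 days, and tumor-free survivors were counted as cures.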

L1210 [6] = conditions: Mus musculus
L1210 [7] = conditions: Mus musculus, at 100 mg/kg/day
L1210 [8] = conditions: Mus musculus; remark: listed apart in the source
L1210 [9] = conditions: Mus musculus, at 100 mg/kg/day; remark: listed apart in the source
L1210 [10] = test: Compound was tested for anticancer activities against L1210 leukemia in CD2F1 male mice at dose of 6.5 mg/kg per day; 0/6; format: functional, Mus musculus
L1210 [11] = test: (§4) Compound was tested for anticancer activities against L1210 leukemia in CD2F1 male mice at dose of 6.5 mg/kg per day; format: functional, Mus musculus
L1210 [12] = test: as §4; format: functional; conditions: Mus musculus
P388 [13] = test: Compound was tested for its antineoplastic activities against P388 leukemia in CD2F1 male mice.; format: functional, Mus musculus; method in brief: as §1
P388 [14] = test: Antineoplastic activity against P388 leukemia in CD2F1 male mice and the average percentage weight change on day 5 was measured.; format: functional, Mus musculus; method in brief: as §2
L1210 [15] = test: Compound was tested for anticancer activities against L1210 leukemia in CD2F1 male mice at dose of 50 mg/kg per day; 0/6; format: functional, Mus musculus
L1210 [16] = test: Compound was tested for anticancer activities against L1210 leukemia in CD2F1 male mice at dose of 50 mg/kg per day; format: functional, Mus musculus
L1210 [17] = test: Anticancer activities against L1210 leukemia in CD2F1 male mice at dose of 50 mg/kg per day; format: functional; conditions: Mus musculus
L1210 [18] = test: Compound was tested for anticancer activities against L1210 leukemia in CD2F1 male mice at dose of 50 mg/kg per day; 12.0/7; format: functional, Mus musculus
P388 [19] = test: Compound was tested for its antineoplastic activity against P388 leukemia in CD2F1 male mice and the percent increase in life span was measured on day 30.; format: functional, Mus musculus; method in brief: as §1
P388 [20] = test: Compound was tested for number of cures from P388 leukemia in CD2F1 male mice as tumor-free survivors after day 60; 3/6; format: functional, Mus musculus; method in brief: as §3
L1210 [21] = conditions: Mus musculus; remark: listed apart in the source
L1210 [22] = format: functional, Mus musculus
L1210 [23] = test: Compound was tested for anticancer activity against L1210 leukemia in CD2F1 male mice at dose of 25 mg/kg per day; 8.6/7; format: functional, Mus musculus
L1210 [24] = test: Compound was tested for anticancer activity against L1210 leukemia in CD2F1 male mice at dose of 50 mg/kg per day; 12.6/7; format: functional, Mus musculus
L1210 [25] = format: functional, Mus musculus; remark: listed apart in the source
L1210 [26] = test: Compound was tested for anticancer activities against L1210 leukemia in CD2F1 male mice at dose of 25 mg/kg per day; 0/6; format: functional, Mus musculus
L1210 [27] = test: animal or person; format: functional; conditions: Mus musculus
L1210 [28] = test: Compound was tested for anticancer activities against L1210 leukemia in CD2F1 male mice at dose of 25 mg/kg per day; format: functional; conditions: Mus musculus
L1210 [29] = format: functional, Mus musculus; conditions: at 100 mg/kg/day
L1210 [30] = test: Compound was tested for anticancer activity against L1210 leukemia in CD2F1 male mice at dose of 25 mg/kg per day; format: functional, Mus musculus
L1210 [31] = test: Compound was tested for anticancer activity against L1210 leukemia in CD2F1 male mice at dose of 50 mg/kg per day; format: functional, Mus musculus
P388 [32] = test: Compound was tested for its antineoplastic activity against P388 leukemia in CD2F1 male mice.; format: functional, Mus musculus; method in brief: as §1
P388 [33] = test: Compound was tested for number of cures from P388 leukemia in CD2F1 male mice as tumor-free survivors after day 60; 6/6; format: functional, Mus musculus; method in brief: as §3

Compound CC1(C)CC(OP(=S)(N2CC2)N2CC2)CC(C)(C)N1[O] has an ILS (P388 [1]) of 103%, an Optimal dose (P388 [2]) of 12 and a selectivity ratio [3] of 5.15.
CC1(C)CC(NC(=O)NP(=O)(N2CC2(C)C)N2CC2(C)C)CC(C)(C)N1[O] (stereo not given) showed an ILS (P388 [1]; Mus musculus) of 62%, a Weight change on day 5 (P388 [4]; Mus musculus) of 7.3% and a Cures (survivors/total) (P388 [5]) of 0. It also gave an Optimal dose (P388 [2]; Mus musculus) of 90, a Survivors at day 30 (L1210 [6]) of 0 and an ILS (L1210 [7]) of 64%. For the same compound, the T/C survival days (L1210 [8]) was 11.5 and the T/C (L1210 [9]) was 164%.
For S=P(N1CC1)(N1CC1)N1CC1 [THIOTEPA], the “Survivors at day 30” value (L1210 [10]) was 0, the T/C (L1210 [11]) was 155% and the ILS at 6.5 mg/kg/day (L1210 [12]) was 55%. The ILS (P388 [1]) was 141%, the ILS40 (P388 [13]) was 2.18 mg/kg/day and the Cures (P388 [5]) was 0 survivors/total. For the same compound, the Optimal dose (P388 [2]) was 6, the “Weight change on day 5” value (P388 [14]) was -2.1% and the selectivity ratio [3] was 2.75.
In the case of CC1(C)CC(NC(=O)NP(=O)(N2CC2)N2CC2)C(C)(C)N1[O] (stereo not given), the “Survivors at day 30” value (L1210 [15]) was 0, the T/C (L1210 [16]) was 172% and the ILS at 50 mg/kg/day (L1210 [17]) was 72%. It also gave a T/C survival days (L1210 [18]) of 12, an ILS (P388 [1]) of 178% and an ILS max (P388 [19]) of 387%. It also gave an ILS40 (P388 [13]) of 4 mg/kg/day, a Cures (P388 [20]) of 3 survivors/total and an Optimal dose (P388 [2]) of 90. For the same compound, the selectivity ratio [3] was 22.5.
In the case of CC1(C)CC(NP(=S)(N2CC2)N2CC2)CC(C)(C)N1[O], the ILS (P388 [1]) was 96%, the Optimal dose (P388 [2]) was 25 and the selectivity ratio [3] was 2.73.
With CC1(C)CC(NC(=O)NP(=O)(N2CC2(C)C)N2CC2(C)C)C(C)(C)N1[O] (stereo not given) the ILS (P388 [1]; Mus musculus) was 56%, the Cures (survivors/total) (P388 [5]) was 0 and the Optimal dose (P388 [2]; Mus musculus) was 90. For the same compound, the Weight change on day 5 (P388 [14]; Mus musculus) was 6.2%, the Survivors at day 30 (L1210 [6]) was 0 and the ILS (L1210 [7]) was 48%. It also gave a T/C survival days (L1210 [21]) of 10.4 and a T/C (L1210 [9]) of 148%.
In the case of O=c1[nH]cc(F)c(=O)[nH]1 [FLUOROURACIL], the ILS (P388 [1]) was 79%, the Cures (P388 [5]) was 0 survivors/total and the Optimal dose (P388 [2]) was 200. The “Weight change on day 5” value (P388 [14]) was -4%.
CC1(C)CC(NC(=O)NP(=O)(N2CC2)N2CC2)CC(C)(C)N1[O] gave a T/C survival days (L1210 [22]) of 14, a T/C survival days (L1210 [23]) of 8.6 and a T/C survival days (L1210 [24]) of 12.6. For the same compound, the “Survivors at day 30” value (L1210 [25]) was 0, the “Survivors at day 30” value (L1210 [26]) was 0 and the “Survivors at day 30” value (L1210 [15]) was 0. For the same compound, the ILS at 100 mg/kg/day (L1210 [27]) was 115%, the ILS at 25 mg/kg/day (L1210 [28]) was 23% and the ILS at 50 mg/kg/day (L1210 [17]) was 81%. For the same compound, the T/C (L1210 [29]) was 215%, the T/C (L1210 [30]) was 123% and the T/C (L1210 [31]) was 181%. For the same compound, the ILS (P388 [1]) was 170%, the ILS max (P388 [19]) was 439% and the ILS40 (P388 [32]) was 3.4 mg/kg/day. For the same compound, the Optimal dose (P388 [32]) was 90, the “Weight change on day 5” value (P388 [4]) was -2.4% and the Cures (P388 [33]) was 6 survivors/total. For the same compound, the selectivity ratio [3] was 26.5.
With O=P(N1CC1)(N1CC1)N1CC1 [TEPA] the ILS (P388 [1]) was 135%, the ILS40 (P388 [13]) was 2.75 mg/kg/day and the Cures (P388 [5]) was 0 survivors/total. The Optimal dose (P388 [2]) was 6, the “Weight change on day 5” value (P388 [14]) was -4% and the selectivity ratio [3] was 2.2.

— ChEMBL document CHEMBL1123268 (J Med Chem, 1986)
